In PMC11452527 (Nature Communications, 2024):
Where two headings read alike, the source gives them in different places.

Experiments:
[1] = target: αIIbβ3; conditions: cited from earlier work
[2] = Plasma protein binding by rapid equilibrium dialysis; type: in vitro ADME; conditions: human, platelet-free human plasma
[3] = target: T1, αIIbβ3 (Homo sapiens, UniProt P05106+P08514); experiment: LIBS AP5 epitope exposure on platelet αIIbβ3; type: cell-based; conditions: washed human platelets; tirofiban 0.17 μM, m-tirofiban 16 μM, Hr10 7.6 μM
T1 sequence (P08514 32-887 limits assumed): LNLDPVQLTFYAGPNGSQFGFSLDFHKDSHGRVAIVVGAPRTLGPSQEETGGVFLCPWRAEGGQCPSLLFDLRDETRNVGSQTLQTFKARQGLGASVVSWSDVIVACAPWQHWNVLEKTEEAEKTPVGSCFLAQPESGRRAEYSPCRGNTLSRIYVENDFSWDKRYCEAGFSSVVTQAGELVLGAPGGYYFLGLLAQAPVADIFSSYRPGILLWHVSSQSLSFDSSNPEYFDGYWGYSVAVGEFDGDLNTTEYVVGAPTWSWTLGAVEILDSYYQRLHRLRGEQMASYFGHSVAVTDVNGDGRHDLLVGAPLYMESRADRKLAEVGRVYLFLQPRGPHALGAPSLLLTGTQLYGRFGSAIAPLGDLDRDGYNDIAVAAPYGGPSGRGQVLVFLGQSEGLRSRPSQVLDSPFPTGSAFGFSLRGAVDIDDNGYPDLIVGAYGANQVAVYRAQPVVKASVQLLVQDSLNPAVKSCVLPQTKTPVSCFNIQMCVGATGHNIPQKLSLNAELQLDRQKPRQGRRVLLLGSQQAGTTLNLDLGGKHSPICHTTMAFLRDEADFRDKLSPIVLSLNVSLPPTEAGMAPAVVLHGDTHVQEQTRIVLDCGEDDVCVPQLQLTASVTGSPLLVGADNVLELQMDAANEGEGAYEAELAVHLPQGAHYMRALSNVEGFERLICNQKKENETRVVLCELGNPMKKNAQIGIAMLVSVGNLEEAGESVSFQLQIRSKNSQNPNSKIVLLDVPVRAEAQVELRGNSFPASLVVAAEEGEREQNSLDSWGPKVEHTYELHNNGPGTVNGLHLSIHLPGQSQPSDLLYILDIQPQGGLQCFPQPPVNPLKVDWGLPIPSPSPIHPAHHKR
T1 sequence (P08514 891-1039 partner limits assumed): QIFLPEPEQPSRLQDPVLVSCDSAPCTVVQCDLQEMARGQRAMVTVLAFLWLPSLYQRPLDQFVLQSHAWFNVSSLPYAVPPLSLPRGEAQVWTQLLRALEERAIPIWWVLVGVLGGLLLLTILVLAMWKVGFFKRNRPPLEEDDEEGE
T1 sequence (P05106 27-788): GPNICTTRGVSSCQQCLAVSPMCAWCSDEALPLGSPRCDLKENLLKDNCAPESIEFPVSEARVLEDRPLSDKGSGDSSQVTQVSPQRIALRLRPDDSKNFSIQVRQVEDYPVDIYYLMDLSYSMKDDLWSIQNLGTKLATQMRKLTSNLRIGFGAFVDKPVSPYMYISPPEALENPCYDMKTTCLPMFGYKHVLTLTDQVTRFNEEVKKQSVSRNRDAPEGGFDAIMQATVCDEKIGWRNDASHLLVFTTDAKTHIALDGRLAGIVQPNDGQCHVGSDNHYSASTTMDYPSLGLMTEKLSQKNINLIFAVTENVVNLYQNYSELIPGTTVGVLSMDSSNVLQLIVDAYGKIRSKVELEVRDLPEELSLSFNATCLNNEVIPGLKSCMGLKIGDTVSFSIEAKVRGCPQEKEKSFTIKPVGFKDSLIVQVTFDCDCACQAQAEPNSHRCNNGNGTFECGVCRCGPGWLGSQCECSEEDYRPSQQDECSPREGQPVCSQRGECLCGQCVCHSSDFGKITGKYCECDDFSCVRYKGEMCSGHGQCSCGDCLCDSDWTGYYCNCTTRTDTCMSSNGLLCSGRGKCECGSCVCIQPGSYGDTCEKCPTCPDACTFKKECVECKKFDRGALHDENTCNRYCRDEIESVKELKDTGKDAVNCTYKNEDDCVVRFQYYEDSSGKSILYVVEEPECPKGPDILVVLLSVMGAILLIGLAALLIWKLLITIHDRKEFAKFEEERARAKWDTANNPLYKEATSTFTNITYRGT
In short: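 Washed platelets came from citrated blood of drug-free donors: PRP was spun with PGE1 (20 ng/ml final), washed in Ringer's citrate-dextrose, and resuspended in Tyrode's buffer (pH 7.4, 0.02% BSA, 1 mM Ca²⁺/Mg²⁺). Buffer or test compound was preincubated 20 min at RT without stirring, then ADP (20 µM) plus Alexa647-AP5 (10 µg/mL) was added for 30 min at RT. Samples were diluted, fixed in 2% paraformaldehyde, and read by flow-cytometric MFI. Mean + s.e., n = 4 donors.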

[4] = tested on: platelets in whole blood; experiment: ADP-induced platelet aggregation in 1:1 diluted whole blood; type: cell-based; conditions: Homo sapiens, read-out: IC50agg
[5] = target: T1, αIIbβ3; experiment: ODE model of inhibitor occupancy of αIIbβ3; conditions: ODEs Eq 16-22
[6] = tested on: human PRP; experiment: Thrombin-induced clot retraction in platelet-rich plasma; type: cell-based; conditions: read-out: IC50clot
[7] = tested on: C57BL/6J mice; experiment: Thrombin-induced femoral vein thrombosis model; type: in vivo, mouse; conditions: bolus tirofiban 0.025 μg/g, m-tirofiban 0.3 μg/g
[8] = tested on: C57BL/6J mice; experiment: Tail vein bleeding model; type: in vivo, mouse; conditions: at the dose that suppressed femoral VT
[9] = tested on: platelets; conditions: cited from earlier work

## fibrinogen
[1]; read-out: Kd,F of fibrinogen to αIIbβ3, assumed in ODE model ref 58
  Kd: 143 nM

## CCCCS(=O)(=O)N[C@@H](Cc1ccc(OCCCCC2CCNCC2)cc1)C(=O)O [tirofiban]
[2]
  fraction unbound at 24 h, 2 µM: 0.413 ± 0.0303
[3]
  AP5 epitope expression above that seen with ADP (or thrombin) alone: large increase
[4]
  IC50: 6 ± 0.58 nM
[5]; 1:1 diluted whole blood
  concentration for 50% occupancy of αIIbβ3 (50% OCCL:T): 26.5 nM
[5]; undiluted whole blood
  concentration for 50% occupancy of αIIbβ3 (50% OCCL:T): 38.0 nM
[6]
  IC50: 162 ± 61 nM
[7]
  total accumulation of fibrin vs untreated: significant only at a p-value of 0.0606
[8]
  bleeding time vs PBS: prolonged bleeding time
  bleeding vs PBS: significant bleeding
[1]; read-out: Kd for pretreated (inactive) αIIbβ3
  Kd: 15 nM

## N=C(N)c1ccc(C(=O)N[C@@H](Cc2ccc([N+](=O)[O-])cc2)C(=O)N2CCc3nn(CC(=O)O)cc3C2)cc1 [UR-2922]
[1]; read-out: mean Kd to αIIbβ3
  Kd: 0.3 nM
[9]
  IC50clot/IC50agg ratio: 20.63
